Data from publication PMC3217166 (Toxicology in vitro : an international journal published in …, 2011).
≈ marks a conversion by molar mass, not a printed value. Where “and” joins values, the source holds several entries; their conditions need not be identical. Equal entries are not always repeated. Where two headings read alike, the source gives them in different places.

How the values were obtained:
Type in all cases: cell-based, Human
TK6 cells [1] = experiment: Cell viability / IC50 by trypan blue exclusion; settings: for IC50 (cell viability): same value expressed in mg/L
In short: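 TK6 lymphoblasts were grown in RPMI 1640 with 10% FBS at 37°C, 5% CO2, and subcultured at 1×10^6 cells per 3.5 mL to keep exponential growth. Cells were exposed for 24, 48 or 72 h to test compound at 10–500 μM ([…]). Viability was counted by trypan blue exclusion on an automated cell counter, and the 50% inhibitory concentration was read from the viability curves.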

TK6 cells [2] = settings: DEHP 234μM, MEHP 196μM (IC50's), valinomycin 11 uM
[3] = test system: caspases 3 and 7 in TK6 cells; experiment: Activation of caspases 3 and 7
TK6 cells [4] = experiment: Generation of reactive oxygen species; settings: for level of ROS generated: DEHP 234μM, MEHP 196μM (IC50's), cisplatin 13uM
[5] = read-out: IC50 (cell viability), 24 hours of exposure
[6] = read-out: IC50 (cell viability), 48 hours of exposure
[7] = read-out: IC50 (cell viability), 72 hours of exposure
[8] = 24 hours exposure, DEHP and MEHP at IC50's, staurosporine 1 uM
[9] = 48 hours exposure, DEHP 234μM, MEHP 196μM (IC50's), staurosporine 1μM

Structure (SMILES)	IC50 (cell viability) (TK6 cells [1]; 48 hours of exposure) [mg/L]	IC50 (cell viability) (TK6 cells [1]; 72 hours of exposure) [mg/L]	IC50 (TK6 cells [1]; [5])	IC50 (TK6 cells [1]; [6]) [µM]	IC50 (TK6 cells [1]; [7]) [µM]	mitochondrial membrane permeability (TK6 cells [2]; 24 hours exposure) [FSU]	mitochondrial membrane permeability (TK6 cells [2]; 48 hours exposure) [FSU]	caspases 3 and 7 activation [3, 8] [FSU]	caspases 3 and 7 activation [3, 9] [FSU]	level of ROS generated (TK6 cells [4]; 24 hours exposure) [FSU]	level of ROS generated (TK6 cells [4]; 48 hours exposure) [FSU]	ROS production relative to the parent DEHP (TK6 cells [4]; comparison among phthalates at IC50 doses)
CCCCC(CC)COC(=O)c1ccccc1C(=O)OCC(CC)CCCC (centres unmarked) [DEHP, diethylhexyl phthalate]	91.4 (≈ 234 µM)	39.06 (≈ 100 µM)	~250 µM and 250 µM	234	100	1100.85	2505.58	122.13	1406.94	458.54	793.27	–
CCCCC(CC)COC(=O)c1ccccc1C(=O)O (centres unmarked) [MEHP, monoethylhexyl phthalate]	54.55 (≈ 196 µM)	22.27 (≈ 80 µM)	250 µM	196	80	1630.94	2210.09	292.80	1209.72	816.53	1518.75	twice as much
N.N.[Cl][Pt][Cl] [Cisplatin, cis-diammineplatinum (II) dichloride, reference compound]	–	–	–	–	–	–	–	–	–	1348.85	1575.35	–
CC(C)[C@@H]1NC(=O)[C@H](C)OC(=O)[C@@H](C(C)C)NC(=O)[C@@H](C(C)C)OC(=O)[C@H](C(C)C)NC(=O)[C@H](C)OC(=O)[C@@H](C(C)C)NC(=O)[C@@H](C(C)C)OC(=O)[C@H](C(C)C)NC(=O)[C@H](C)OC(=O)[C@@H](C(C)C)NC(=O)[C@@H](C(C)C)OC1=O [valinomycin, Valinomycin, reference compound]	–	–	–	–	–	1079.18	2327.65	–	–	–	–	–
CN[C@@H]1C[C@H]2O[C@@](C)([C@@H]1OC)n1c3ccccc3c3c4c(c5c6ccccc6n2c5c31)C(=O)NC4 [Staurosporine, reference compound]	–	–	–	–	–	–	–	1390.92	1322.55	–	–	–
